Measured values pooled from the literature.
Compare with care: the assays were run in different laboratories.
Target: LIM domain kinase 1 (LIMK1, Homo sapiens, UniProt P53667)

SMILES	test	setting	measurement	value
CNC(=O)c1cc(Oc2ccc(NC(=O)Nc3ccc(Cl)c(C(F)(F)F)c3)cc2)ccn1	enzyme activity, inhibitor	10 µM	inhibition	89%
CCN(CC)c1ccc(C2=NNC(=O)CC2C)cc1[N+](=O)[O-] (centres unmarked)	enzyme activity, inhibitor	10 µM	remaining activity	93%
Cc1nc(Cc2cccc(C(F)(F)F)c2)sc1-c1ccc(C(N)=O)nc1	cell-free assay, competition with immobilised ligand	1 µM	remaining binding	100%
COc1cc(Nc2c(C#N)cnc3cc(OCCCN4CCN(C)CC4)c(OC)cc23)c(Cl)cc1Cl	cell-free assay	0.5 µM	remaining signal	96.4%
CSc1cccnc1N1CCN(Cc2nc3ccccc3[nH]2)CC1	cell-free assay, competition with immobilised ligand	1 µM	remaining binding	100%
CNC(=O)c1cc2c(Oc3ccc(NC(=O)C4(C(=O)Nc5ccc(F)cc5)CC4)cc3)ccnc2cc1OC	enzyme activity, inhibitor, radiometric	1 µM	inhibition	74%
CN(C)CC#Cc1ccc(OCCCc2sc(N3CCc4cccc(C(=O)Nc5nc6ccccc6s5)c4C3)nc2C(=O)O)c(F)c1	cell-free assay, competition with immobilised ligand	1 µM	remaining binding	97%
Nc1nc(Nc2ccc(S(N)(=O)=O)cc2)nn1C(=O)c1c(F)cccc1F	cell-free assay	0.5 µM	remaining signal	16.6%
CCN(CC)CCNC(=O)c1c(C)[nH]c(/C=C2\C(=O)Nc3ccc(F)cc32)c1C	enzyme activity, inhibitor	0.3 µM	inhibition	-9%
CC(C)(C)c1nc(-c2cccc(NS(=O)(=O)c3c(F)cccc3F)c2F)c(-c2ccnc(N)n2)s1	enzyme activity, inhibitor, radiometric	1 µM	remaining activity	98%
Cc1ccc(C(=O)Nc2ccc(CN3CCN(C)CC3)c(C(F)(F)F)c2)cc1C#Cc1cnc2cccnn12	enzyme activity, inhibitor	23.5 nM	remaining activity	99%
CCCOc1ccc(OC)c(F)c1C(=O)c1ccc(C(=O)N[C@@H]2CNC[C@H]2NC(=O)c2ccc3[nH]ncc3c2)cc1	enzyme activity, inhibitor	10 µM	remaining activity	73%
Cc1cnc(NC2CCOCC2)nc1-n1cnc(C(=O)NC(CN)c2cc(F)cc(Cl)c2)c1 (centres unmarked)	enzyme activity, inhibitor, radiometric	1 µM	remaining activity	64%
Nc1ncnc2occ(-c3ccc(NC(=O)Nc4cc(C(F)(F)F)ccc4F)cc3)c12	cell-free assay, inhibitor	20 µM	remaining signal	7.6%
O=C(O)[C@@H]1[C@@H](Cn2nnc3ccccc3c2=O)CC[C@H]1C(=O)c1ccc(OCCC2CCOCC2)cc1	cell-free assay, competition with immobilised ligand	1 µM	remaining binding	100%
Cn1cnc(Br)c1C1=CN(c2ncnc3[nH]cnc23)CCS1	enzyme activity, inhibitor, radiometric	50 nM	inhibition	15.2%
CC(=O)c1c(NS(C)(=O)=O)c2cc(-c3ccc(Cl)cc3)c(-c3ccc(Cl)cc3Cl)nc2n(C)c1=O	cell-free assay, competition with immobilised ligand	1 µM	remaining binding	88%
O=C(Nc1cnn(-c2csc(C(=O)NC3COC3)c2)c1)Nc1c(F)cccc1Cl	enzyme activity, inhibitor	5 µM	remaining activity	104%
C[C@@H]1CCN(C(=O)CC#N)C[C@@H]1N(C)c1ncnc2[nH]ccc12	cell-free assay, inhibitor	0.5 µM	remaining signal	82%
CN([C@@H]1CCc2c(CC(=O)O)c3ccccc3n2C1)S(=O)(=O)c1ccc(F)cc1	cell-free assay, competition with immobilised ligand	1 µM	remaining binding	100%
